Measured values taken from ChEMBL document CHEMBL3259728, “Design, synthesis and biological evaluation of some novel substituted quinazolines as antitumor agents” (2014).

Experiments:
Type in all cases: functional
[1] = tested on: PC-3; assay: Growth inhibition of human PC3 cells assessed as cell growth at 10^-4 M after 48 hrs by SRB assay; details: PC-3, 48 h, read-out: Activity
[2] = tested on: T47D; assay: Growth inhibition of human T47D cells assessed as cell growth at 10^-5 M after 48 hrs by SRB assay; details: read-out: Activity
[3] = tested on: CCRF-CEM; assay: Cytotoxicity against human CCRF-CEM cells after 48 hrs by SRB assay
Procedure, shortened: (§1)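 NCI 60-cell-line panel of human tumour lines from nine cancer types. Continuous 48 h exposure at five 10-fold dilutions from 10^-4 to 10^-8 M, with 5-FU as positive control. SRB protein stain read spectrophotometrically at time zero, untreated control and each concentration. GI50, TGI and LC50 were derived from the [(Ti−Tz)/(C−Tz)]×100 growth relations, and out-of-range values are given as > or < the tested limits.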

[4] = tested on: A498; assay: Cytotoxicity against human A498 cells after 48 hrs by SRB assay; details: A498, 48 h; procedure, shortened: as §1
[5] = tested on: IGROV-1; assay: Growth inhibition of human IGROV1 cells assessed as cell growth at 10^-6 M after 48 hrs by SRB assay; details: IGROV-1, 48 h, read-out: Activity
[6] = Growth inhibition of human Hs578T cells assessed as cell growth at 10^-4 M after 48 hrs by SRB assay; details: Hs-578T, read-out: Activity
[7] = Growth inhibition of human MOLT4 cells assessed as cell growth at 10^-4 M after 48 hrs by SRB assay; details: MOLT-4, 48 h, read-out: Activity
[8] = Growth inhibition of human OVCAR5 cells assessed as cell growth at 10^-8 M after 48 hrs by SRB assay; details: OVCAR-5, 48 h, read-out: Activity
[9] = tested on: Malme-3M; assay: Growth inhibition of human MALME-3M cells assessed as cell growth at 10^-5 M after 48 hrs by SRB assay; details: read-out: Activity
[10] = tested on: MDA-MB-435; assay: Growth inhibition of human MDA-MB-435 cells assessed as cell growth at 10^-4 M after 48 hrs by SRB assay; details: MDA-MB-435, 48 h, read-out: Activity
[11] = Growth inhibition of human LOXIMVI cells assessed as cell growth at 10^-6 M after 48 hrs by SRB assay; details: LOX IMVI, read-out: Activity
[12] = tested on: IGROV-1; assay: Cytotoxicity against human IGROV1 cells after 48 hrs by SRB assay; details: IGROV-1, 48 h; procedure, shortened: as §1
[13] = tested on: MDA-MB-468; assay: Growth inhibition of human MDA-MB-468 cells assessed as cell growth at 10^-4 M after 48 hrs by SRB assay; details: MDA-MB-468, 48 h, read-out: Activity
[14] = Growth inhibition of human UACC62 cells assessed as cell growth at 10^-8 M after 48 hrs by SRB assay; details: UACC-62, 48 h, read-out: Activity
[15] = tested on: NCI-H23; assay: Growth inhibition of human NCI-H23 cells assessed as cell growth at 10^-8 M after 48 hrs by SRB assay; details: NCI-H23, 48 h, read-out: Activity
[16] = tested on: CAKI-1; assay: Cytotoxicity against human CAKI-1 cells after 48 hrs by SRB assay; details: CAKI-1, 48 h; procedure, shortened: as §1
[17] = Growth inhibition of human HCT15 cells assessed as cell growth at 10^-7 M after 48 hrs by SRB assay; details: HCT-15, 48 h, read-out: Activity
[18] = tested on: DU-145; assay: Growth inhibition of human DU145 cells assessed as cell growth at 10^-7 M after 48 hrs by SRB assay; details: DU-145, 48 h, read-out: Activity
[19] = tested on: U-251; assay: Cytotoxicity against human U251 cells after 48 hrs by SRB assay; details: U-251, 48 h
Procedure, shortened: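 NCI 60-cell-line panel, 48 h continuous exposure to five 10-fold dilutions from 10^-4 to 10^-8 M. SRB protein staining was read spectrophotometrically, with time-zero, untreated-control and treated absorbances. GI50, TGI and LC50 were derived from the percentage-growth formulas. Values outside the tested range are expressed as more or less than the maximum or minimum concentration.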

[20] = tested on: NCI-H460; assay: Growth inhibition of human NCI-H460 cells assessed as cell growth at 10^-5 M after 48 hrs by SRB assay; details: NCI-H460, 48 h, read-out: Activity
[21] = tested on: HOP-62; assay: Cytotoxicity against human HOP62 cells after 48 hrs by SRB assay; details: HOP-62, 48 h; procedure, shortened: as §1
[22] = Cytotoxicity against human OVCAR4 cells after 48 hrs by SRB assay; details: OVCAR-4, 48 h; procedure, shortened: as §1
[23] = Growth inhibition of human HOP92 cells assessed as cell growth at 10^-8 M after 48 hrs by SRB assay; details: HOP-92, 48 h, read-out: Activity
[24] = tested on: HOP-62; assay: Growth inhibition of human HOP62 cells assessed as cell growth at 10^-4 M after 48 hrs by SRB assay; details: HOP-62, 48 h, read-out: Activity
[25] = tested on: KM12; assay: Cytotoxicity against human KM12 cells after 48 hrs by SRB assay; details: KM12, 48 h; procedure, shortened: as §1
[26] = tested on: SK-MEL-28; assay: Growth inhibition of human SK-MEL-28 cells assessed as cell growth at 10^-5 M after 48 hrs by SRB assay; details: SK-MEL-28, 48 h, read-out: Activity
[27] = read-out: LC50 (the source's name)
[28] = read-out: pLC50 (the source's name) (converted)

Cc1ccc(-c2nc3ccc(Cl)cc3c(=O)n2/N=C/c2ccccc2)cc1
growth at 100 µM [1]: 49% | growth at 10 µM [2]: 14% | GI50 ([3]; read-out: GI50): > 100 µM | CC50 [3, 27]: > 100 µM | TGI ([3]; read-out: TGI): > 100 µM | GI50 ([3]; read-out: pGI50 (converted)): > 100 µM | CC50 [3, 28]: > 100 µM | TGI ([3]; read-out: pTGI): > 100 µM | GI50 ([4]; read-out: GI50): 5.91 µM | CC50 [4, 27]: > 100 µM | TGI ([4]; read-out: TGI): > 100 µM | GI50 ([4]; read-out: pGI50 (converted)): 5.89 µM | CC50 [4, 28]: > 100 µM | TGI ([4]; read-out: pTGI): > 100 µM | growth at 1 µM [5]: 71% | growth at 100 µM [6]: -9% | growth at 100 µM [7]: 56% | growth at 0.01 µM [8]: 96% | growth at 10 µM [9]: 43% | growth at 100 µM [10]: 57% | growth at 1 µM [11]: 89% | GI50 ([12]; read-out: GI50): 3.69 µM | CC50 [12, 27]: > 100 µM | TGI ([12]; read-out: TGI): > 100 µM | GI50 ([12]; read-out: pGI50 (converted)): 3.72 µM | CC50 [12, 28]: > 100 µM | TGI ([12]; read-out: pTGI): > 100 µM | growth at 100 µM [13]: 45% | growth at 0.01 µM [14]: 93% | growth at 0.01 µM [15]: 98% | GI50 ([16]; read-out: GI50): 4.82 µM | CC50 [16, 27]: > 100 µM | TGI ([16]; read-out: TGI): > 100 µM | GI50 ([16]; read-out: pGI50 (converted)): 4.79 µM | CC50 [16, 28]: > 100 µM | TGI ([16]; read-out: pTGI): > 100 µM | growth at 0.1 µM [17]: 92% | growth at 0.1 µM [18]: 98% | GI50 ([19]; read-out: GI50): 5.05 µM | CC50 [19, 27]: > 100 µM | TGI ([19]; read-out: TGI): > 100 µM | GI50 ([19]; read-out: pGI50 (converted)): 5.01 µM | CC50 [19, 28]: > 100 µM | TGI ([19]; read-out: pTGI): > 100 µM | growth at 10 µM [20]: 23% | GI50 ([21]; read-out: GI50): 1.98 µM | CC50 [21, 27]: 31.8 µM | TGI ([21]; read-out: TGI): 5.09 µM | GI50 ([21]; read-out: pGI50 (converted)): 2 µM | CC50 [21, 28]: 31.6 µM | TGI ([21]; read-out: pTGI (converted)): 5.13 µM | GI50 ([22]; read-out: GI50): 4.54 µM | CC50 [22, 27]: > 100 µM | TGI ([22]; read-out: TGI): > 100 µM | GI50 ([22]; read-out: pGI50 (converted)): 4.57 µM | CC50 [22, 28]: > 100 µM | TGI ([22]; read-out: pTGI): > 100 µM | growth at 0.01 µM [23]: 93% | growth at 100 µM [24]: -64% | GI50 ([25]; read-out: GI50): > 100 µM | CC50 [25, 27]: > 100 µM | TGI ([25]; read-out: TGI): > 100 µM | GI50 ([25]; read-out: pGI50 (converted)): > 100 µM | CC50 [25, 28]: > 100 µM | TGI ([25]; read-out: pTGI): > 100 µM | growth at 10 µM [26]: 60%
